Calls of active or inactive are those of the source.
Assays:
Format in all cases: functional, organism-based
[1] = tested on: Bacillus anthracis; assay: Antibacterial activity against Bacillus anthracis at 1mM by almar blue dye reduction assay
[2] = tested on: Bacillus cereus; assay: Antibacterial activity against Bacillus cereus at 1 mM by almar blue dye reduction assay
How it was run: (§1)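 Single-point primary screen at 1 mM using Alamar Blue dye reduction as the growth read-out.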

[3] = tested on: Bacillus subtilis; assay: Antibacterial activity against Bacillus subtilis at 1 mM by almar blue dye reduction assay; how it was run: as §1
[4] = tested on: Staphylococcus aureus; assay: Antibacterial activity against Staphylococcus aureus at 1 mM by almar blue dye reduction assay; how it was run: as §1
[5] = tested on: Escherichia coli; assay: Antibacterial activity against Escherichia coli at 1 mM by almar blue dye reduction assay; how it was run: as §1
[6] = tested on: Pseudomonas aeruginosa; assay: Antibacterial activity against Pseudomonas aeruginosa at 1 mM by almar blue dye reduction assay; how it was run: as §1
[7] = tested on: Candida albicans; assay: Antifungal activity against Candida albicans at 1 mM by almar blue dye reduction assay; how it was run: as §1
[8] = tested on: Cryptococcus neoformans; assay: Antifungal activity against Cryptococcus neoformans at 1 mM by almar blue dye reduction assay; how it was run: as §1
[9] = tested on: Saccharomyces cerevisiae; assay: Antifungal activity against Saccharomyces cerevisiae at 1 mM by almar blue dye reduction assay; how it was run: as §1

Measured: Activity

CCCCN(CC#Cc1cn([C@H](C)C[C@@H]2CC[C@H]([C@@H](C)C(=O)N3CCCC3)O2)nn1)CCCC
inactive: all assays above

C[C@H](C[C@@H]1CC[C@H]([C@@H](C)C(=O)N2CCN(CC3CCCO3)CC2)O1)n1cc(C#CC2=CCCCC2)nn1 (stereo partly specified)
inactive: all assays above

C[C@H](C[C@@H]1CC[C@H]([C@@H](C)C(=O)N2CCN(CC3CCCO3)CC2)O1)n1cc(C#CCC2CCCC2)nn1 (stereo partly specified)
inactive: all assays above

CCN(CC)C(=O)[C@H](C)C1CCC(C[C@@H](C)n2cc(C#CCOC(=O)OCc3ccccc3)nn2)O1 (single isomer, unassigned)
inactive: all assays above

CC(C)NC(=O)[C@H](C)[C@H]1CC[C@@H](C[C@@H](C)n2cc(C#CCOc3cccc(-c4ccccc4)c3)nn2)O1
inactive: all assays above

C[C@H](C[C@@H]1CC[C@H]([C@@H](C)C(=O)N(C)Cc2ccccc2)O1)n1cc(C#CCN2CCOCC2)nn1
inactive: all assays above

C[C@H](CC1CCC([C@@H](C)C(=O)N2CCCC2)O1)n1cc(C#CCOC(=O)OCc2ccccc2)nn1 (single isomer, unassigned)
inactive: all assays above

CCN(CC)C(=O)[C@H](C)[C@H]1CC[C@@H](C[C@@H](C)n2cc(C#Cc3cccc4ccccc34)nn2)O1
inactive: all assays above

C[C@H](C[C@@H]1CC[C@H]([C@@H](C)C(=O)N2CCN(CC3CCCO3)CC2)O1)n1cc(C#CCOc2ccc(Br)cc2)nn1 (stereo partly specified)
inactive: all assays above

Cc1cccc(NC(=O)OCC#Cc2cn([C@H](C)CC3CCC([C@@H](C)C(=O)NC(C)C)O3)nn2)c1 (single isomer, unassigned)
inactive: all assays above

COc1ccc(OCC#Cc2cn([C@H](C)C[C@@H]3CC[C@H]([C@@H](C)C(=O)N(C)Cc4ccccc4)O3)nn2)cc1
inactive: all assays above

COc1ccc(OCC#Cc2cn([C@H](C)C[C@@H]3CC[C@H]([C@@H](C)C(=O)N4CCN(CC5CCCO5)CC4)O3)nn2)cc1 (stereo partly specified)
inactive: all assays above

CCCCN(CC#Cc1cn([C@H](C)C[C@@H]2CC[C@H]([C@@H](C)C(=O)NC(C)C)O2)nn1)CCCC
inactive: all assays above

CCN(CC)C(=O)[C@H](C)[C@H]1CC[C@@H](C[C@@H](C)n2cc(C#CCN(C)CCc3ccccc3)nn2)O1
inactive: all assays above

COCC#Cc1cn([C@H](C)C[C@@H]2CC[C@H]([C@@H](C)C(=O)NC(C)C)O2)nn1
inactive: all assays above

CCN(CC)C(=O)[C@H](C)[C@H]1CC[C@@H](C[C@@H](C)n2cc(C#CCOc3ccccc3)nn2)O1
inactive: all assays above

C[C@H](C[C@@H]1CC[C@H]([C@@H](C)C(=O)N(C)Cc2ccccc2)O1)n1cc(C#CCN(C)C)nn1
inactive: all assays above

C[C@H](C[C@@H]1CC[C@H]([C@@H](C)C(=O)N2CCCC2)O1)n1cc(C#Cc2ccccc2)nn1
not listed: [9]
inactive: all other assays above

— ChEMBL document CHEMBL1155099, “Natural products in parallel synthesis: triazole libraries of nonactic acid” (2008)
